# Active and inactive are the calls of the source. The rule behind the calls is not given here.
# Columns and labels:
# [1] = biological target: T1, Histone-arginine methyltransferase CARM1 (Homo sapiens) (UniProt Q86X55); assay: Inhibition of PRMT4 (unknown origin) assessed as reduction in incorporation of [3H]-labeled methyl group into biotinylated substrate using [3H-SAM] at 50 uM incubated for 1 hr by scintillation proximity assay relative to control
# T1 sequence (whole entry): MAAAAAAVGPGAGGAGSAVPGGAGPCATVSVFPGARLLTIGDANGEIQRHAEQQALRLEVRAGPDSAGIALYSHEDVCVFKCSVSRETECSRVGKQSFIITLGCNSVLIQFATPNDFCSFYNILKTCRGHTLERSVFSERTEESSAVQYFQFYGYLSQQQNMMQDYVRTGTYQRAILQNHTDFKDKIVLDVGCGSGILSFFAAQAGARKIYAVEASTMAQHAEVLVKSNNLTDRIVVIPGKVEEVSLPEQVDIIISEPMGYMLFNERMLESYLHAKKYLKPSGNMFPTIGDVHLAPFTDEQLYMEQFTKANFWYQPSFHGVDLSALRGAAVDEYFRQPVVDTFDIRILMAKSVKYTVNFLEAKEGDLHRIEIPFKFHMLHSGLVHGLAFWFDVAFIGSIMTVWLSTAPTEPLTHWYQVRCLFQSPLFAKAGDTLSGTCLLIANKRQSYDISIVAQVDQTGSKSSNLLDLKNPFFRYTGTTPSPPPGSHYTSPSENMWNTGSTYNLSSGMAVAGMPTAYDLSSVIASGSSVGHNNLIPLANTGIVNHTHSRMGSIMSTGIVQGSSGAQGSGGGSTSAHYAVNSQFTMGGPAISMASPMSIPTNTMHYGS
# Procedure, shortened: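 Panel of 33 methyltransferases (22 PKMTs, 3 DNMTs, 8 PRMTs), each tested at 10 and 50 μM compound. Activity was read as ³H-methyl transfer from ³H-SAM in a radiometric assay done as previously described.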
# Homo sapiens = species: Homo sapiens; assay: Selectivity index, ratio of IC50 for human PRMT1 to IC50 for human PRMT6
# [2] = biological target: RNA 5'-monophosphate methyltransferase (Homo sapiens) (UniProt Q7Z5W3); assay: Inhibition of BCDIN3D (unknown origin) assessed as reduction in incorporation of [3H]-labeled methyl group into biotinylated substrate using [3H-SAM] at 10 uM incubated for 1 hr by scintillation proximity assay
# Chain of RNA 5'-monophosphate methyltransferase (Homo sapiens) (Q7Z5W3 whole entry): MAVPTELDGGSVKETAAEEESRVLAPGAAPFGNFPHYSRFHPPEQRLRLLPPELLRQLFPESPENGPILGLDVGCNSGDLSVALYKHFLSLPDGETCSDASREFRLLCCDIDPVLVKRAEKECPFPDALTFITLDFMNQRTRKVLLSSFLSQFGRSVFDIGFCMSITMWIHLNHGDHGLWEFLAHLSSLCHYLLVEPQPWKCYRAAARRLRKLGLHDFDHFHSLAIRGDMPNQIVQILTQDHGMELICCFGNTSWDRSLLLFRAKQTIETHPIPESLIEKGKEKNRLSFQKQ
smiles,measurement,setting,value
C=CC(=O)Nc1cccc(-c2c[nH]cc2CN(C)CCN)c1,inhibition,[1],> 50%
same,Ratio IC50,Homo sapiens,6
same,inhibition,[2],inactive
